Holding throughout (type): functional
Test [1] has as its system Mycobacterium tuberculosis. Briefly: Antimycobacterial activity against Mycobacterium tuberculosis CNCTC My 331/88 after 21 days by microdilution method. The note with it: CNCTC My 331/88, 504 h. The method in brief:
(§1)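 Strains from the Czech National Collection of Type Cultures, tested by dilution micromethod in Šula semisynthetic medium. Incubated at 37 °C and read at 14 and 21 days. MIC is the lowest concentration inhibiting growth.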

Test [2] relates to Mycobacterium avium. Briefly: Antimycobacterial activity against Mycobacterium avium CNCTC My 330/88 after 21 days by microdilution method. The note with it: CNCTC My 330/88, 504 h. The method in brief: as §1
For orientation: Dilution methods test growth across graded concentrations, often in twofold steps.

Test [3] concerns Mycobacterium kansasii. Briefly: Antimycobacterial activity against Mycobacterium kansasii 6509/96 after 21 days by microdilution method. The note with it: 6509/96, 504 h. A digest of the protocol: (§2)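 Clinical isolate that, unlike the standard strain, is not isoniazid-resistant. Tested by dilution micromethod in Šula semisynthetic medium, with compounds added in DMSO at final 1000 down to 0.25 µmol/L in twofold steps. Löwenstein-Jensen plate used as inoculum sterility and growth control. Incubated at 37 °C and read at 14 and 21 days. MIC is the lowest concentration inhibiting growth.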

Test [4] concerns Mycobacterium kansasii. Briefly: Antimycobacterial activity against Mycobacterium kansasii 6509/96 after 14 days by microdilution method. The note with it: 6509/96, 336 h. A digest of the protocol: as §2
Test [5] has as its system Mycobacterium kansasii. Briefly: Antimycobacterial activity against Mycobacterium kansasii CNCTC My 235/80 after 21 days by microdilution method. The note with it: CNCTC My 235/80, 504 h. The method in brief:
as §1

Test [6] deals with Mycobacterium tuberculosis. The experiment in a line: Antimycobacterial activity against Mycobacterium tuberculosis CNCTC My 331/88 after 14 days by microdilution method. The note with it: CNCTC My 331/88, 336 h. A digest of the protocol:
as §1

Test [7] concerns Mycobacterium kansasii. Briefly: Antimycobacterial activity against Mycobacterium kansasii CNCTC My 235/80 after 14 days by microdilution method. The note with it: CNCTC My 235/80, 336 h. The method in brief: as §1
Test [8] relates to Mycobacterium avium. Briefly: Antimycobacterial activity against Mycobacterium avium CNCTC My 330/88 after 14 days by microdilution method. The note with it: CNCTC My 330/88, 336 h. A digest of the protocol: as §1

Converted amounts (≈) assume the structure as drawn.

In general, MIC refers to the lowest concentration that inhibits growth of the organism. `CCC(C)c1ccc(-n2c(=S)oc3ccc(Br)cc3c2=S)cc1` (stereo not given): the MIC in test [1] came out at 2 µM (≈ 0.813 µg/mL); against Mycobacterium avium [2], 32 µM (≈ 13 µg/mL); in the test with Mycobacterium kansasii [3] it was 4 µM (≈ 1.63 µg/mL); against Mycobacterium kansasii [4] it was 2 µM (≈ 0.813 µg/mL); against Mycobacterium kansasii [5], 8 µM (≈ 3.25 µg/mL); in test [6], 1 µM (≈ 0.406 µg/mL). The MIC in the test on Mycobacterium kansasii [7] was determined as 4 µM (≈ 1.63 µg/mL); in the test on Mycobacterium avium [8] it was 32 µM (≈ 13 µg/mL).

On to `CC(C)c1ccc(-n2c(=O)oc3ccc(Br)cc3c2=S)cc1`, for which the MIC stood at 0.5 µM (≈ 0.188 µg/mL) in test [1]; 8 µM (≈ 3.01 µg/mL) in the test on Mycobacterium avium [2]; 8 µM (≈ 3.01 µg/mL) against Mycobacterium kansasii [3]; 4 µM (≈ 1.51 µg/mL) in the test with Mycobacterium kansasii [4]; 62.5 µM (≈ 23.5 µg/mL) against Mycobacterium kansasii [5]; 0.25 µM (≈ 0.0941 µg/mL) in test [6]. In addition, the MIC came out at 32 µM (≈ 12 µg/mL) against Mycobacterium kansasii [7] and 4 µM (≈ 1.51 µg/mL) in the test with Mycobacterium avium [8].

As for `Cc1ccc2c(=S)n(-c3ccc(C(C)C)cc3)c(=S)oc2c1`, the MIC came out at 1 µM (≈ 0.327 µg/mL) in test [1]; 0.5 µM (≈ 0.164 µg/mL) in the test on Mycobacterium avium [2]; 2 µM (≈ 0.655 µg/mL) against Mycobacterium kansasii [3]; 1 µM (≈ 0.327 µg/mL) in the test on Mycobacterium kansasii [4]; 4 µM (≈ 1.31 µg/mL) in the test on Mycobacterium kansasii [5]; 0.5 µM (≈ 0.164 µg/mL) in test [6]. The values for the MIC against Mycobacterium kansasii [7] and against Mycobacterium avium [8] were 2 µM (≈ 0.655 µg/mL) and 0.5 µM (≈ 0.164 µg/mL), respectively.

Consider `CCc1ccc(-n2c(=O)oc3ccc(Cl)cc3c2=O)cc1`, for which the MIC in test [1] came to 16 µM (≈ 4.83 µg/mL); against Mycobacterium avium [2], 32 µM (≈ 9.66 µg/mL); with Mycobacterium kansasii [3], 16 µM (≈ 4.83 µg/mL); in the test on Mycobacterium kansasii [4] it was 16 µM (≈ 4.83 µg/mL); in the test on Mycobacterium kansasii [5] it was 16 µM (≈ 4.83 µg/mL); in test [6] it was 8 µM (≈ 2.41 µg/mL). Moreover, the MIC with Mycobacterium kansasii [7] and against Mycobacterium avium [8] was 16 µM (≈ 4.83 µg/mL) each time.

As for `CCCCc1ccc(-n2c(=O)oc3ccc(Cl)cc3c2=O)cc1`, the MIC in test [1] worked out at 16 µM (≈ 5.28 µg/mL); against Mycobacterium avium [2], 16 µM (≈ 5.28 µg/mL); in the test with Mycobacterium kansasii [3], 16 µM (≈ 5.28 µg/mL); in the test with Mycobacterium kansasii [4] it was 8 µM (≈ 2.64 µg/mL); against Mycobacterium kansasii [5], 8 µM (≈ 2.64 µg/mL); in test [6], 16 µM (≈ 5.28 µg/mL). In addition, the MIC against Mycobacterium kansasii [7] is 8 µM (≈ 2.64 µg/mL); against Mycobacterium avium [8], 16 µM (≈ 5.28 µg/mL).

(Values after ChEMBL document CHEMBL1287747, “Highly active antimycobacterial derivatives of benzoxazine” (2010).)
